Assay results pooled from the literature.
Target: Tyrosine-protein kinase receptor UFO (AXL, Homo sapiens, UniProt P30530)
One construct used (P30530 1-894): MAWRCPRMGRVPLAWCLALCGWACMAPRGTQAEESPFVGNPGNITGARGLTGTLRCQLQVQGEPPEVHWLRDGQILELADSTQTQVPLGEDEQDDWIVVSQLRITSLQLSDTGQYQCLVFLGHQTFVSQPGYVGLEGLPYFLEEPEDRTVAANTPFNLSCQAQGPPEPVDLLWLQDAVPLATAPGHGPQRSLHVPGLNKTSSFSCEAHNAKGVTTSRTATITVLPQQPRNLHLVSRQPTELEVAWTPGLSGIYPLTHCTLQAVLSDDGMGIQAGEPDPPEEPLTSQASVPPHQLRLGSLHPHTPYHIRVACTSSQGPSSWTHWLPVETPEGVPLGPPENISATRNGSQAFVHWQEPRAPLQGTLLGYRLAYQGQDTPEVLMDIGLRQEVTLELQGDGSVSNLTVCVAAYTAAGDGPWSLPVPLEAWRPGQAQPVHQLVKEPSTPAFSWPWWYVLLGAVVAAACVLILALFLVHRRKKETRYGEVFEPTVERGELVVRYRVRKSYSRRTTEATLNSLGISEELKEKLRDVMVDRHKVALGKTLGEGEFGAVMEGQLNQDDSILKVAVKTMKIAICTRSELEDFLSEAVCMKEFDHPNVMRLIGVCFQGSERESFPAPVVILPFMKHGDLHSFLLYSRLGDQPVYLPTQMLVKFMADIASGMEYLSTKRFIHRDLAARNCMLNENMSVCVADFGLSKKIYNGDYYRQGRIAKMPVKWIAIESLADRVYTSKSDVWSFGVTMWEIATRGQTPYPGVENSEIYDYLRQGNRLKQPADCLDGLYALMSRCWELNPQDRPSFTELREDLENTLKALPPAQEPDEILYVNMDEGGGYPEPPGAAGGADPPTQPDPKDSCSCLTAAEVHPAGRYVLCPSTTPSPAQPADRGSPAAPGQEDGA

Structure (SMILES)	effect on	action	technique	cell line	tested at	measurement	value
Cc1cc(NC(=O)c2cccc3cc(-c4cccc5[nH]nc(N)c45)ccc23)ccc1F	enzyme activity	inhibitor	–	–	0.1 µM	activity vs control	113%
COc1cc2ncnc(Nc3ccc(Oc4ccccc4)c(C)c3C)c2cc1OC	enzyme activity	inhibitor	–	–	1 µM	inhibition	-3%
O=C(Nc1cnn(-c2csc(C(=O)NC3COC3)c2)c1)Nc1ccccc1Cl	enzyme activity	inhibitor	–	–	5 µM	remaining activity	96.7%
CCCS(=O)(=O)Nc1ccc(F)c(C(=O)c2c[nH]c3ncc(-c4ccc(Cl)cc4)cc23)c1F	enzyme activity	inhibitor	–	–	1 µM	inhibition	< 10%
CC(C)(C)c1nc2c(s1)c1nc(N)ncc1c1ccc(NS(=O)(=O)c3c(F)cccc3F)c(F)c12	enzyme activity	inhibitor	radiometric	–	1 µM	remaining activity	100%
CNC(=O)c1cc(Oc2ccc(NC(=O)Nc3ccc(Cl)c(C(F)(F)F)c3)cc2)ccn1	enzyme activity	inhibitor	–	–	0.3 µM	inhibition	3%
CC1=C(C#N)[C@@H](c2ccc3[nH]nc(C)c3c2)C(C#N)=C(c2ccc(Cl)cc2)N1	cell-free assay	–	competition with immobilised ligand	–	1 µM	remaining binding	100%
N#CCCc1ccc2c(c1)-c1[nH]c3ccc([N+](=O)[O-])cc3c1CC(=O)N2	cell-free assay	–	–	–	0.5 µM	remaining signal	95.5%
COc1ccc2cc(OCC3(C(=O)O)CN(C(=O)c4ccc(F)cc4)C3)ccc2c1	cell-free assay	–	competition with immobilised ligand	–	1 µM	remaining binding	100%
CNC(=O)c1cc2c(Oc3ccc(NC(=O)C4(C(=O)Nc5ccc(F)cc5)CC4)cc3)ccnc2cc1OC	enzyme activity	inhibitor	radiometric	–	1 µM	inhibition	87%
CNC(=O)Nc1ccc2c(c1)[C@@]1(CC2)OC(=O)N(CC(=O)N(Cc2ccc(F)cc2)[C@@H](C)C(F)(F)F)C1=O	cell-free assay	–	competition with immobilised ligand	–	1 µM	remaining binding	67%
CNCc1ccc(-c2cc(-c3nc(-c4ccc(S(=O)(=O)C(C)C)cc4)cnc3N)on2)cc1	enzyme activity	inhibitor	–	–	0.4 µM	inhibition	27%
O=C1Nc2ccc(Cl)cc2C1=Cc1cc(Cl)c(O)c(Cl)c1	cell-free assay	–	–	–	0.5 µM	remaining signal	106%
CNCc1ccccc1-c1csc([C@H](C)Nc2nc(C)nc3cc(OC)c(OC)cc23)c1	cell-free assay	–	competition with immobilised ligand	–	1 µM	remaining binding	100%
COc1cc2nccc(Oc3ccc(NC(=O)c4c5n(n(-c6ccc(F)cc6)c4=O)CCCC5)cc3)c2cc1OC	enzyme activity	inhibitor	–	–	0.1 µM	inhibition	93%
O=C(O)c1ccc2c3c1cccc3c(=O)n1c3ccccc3nc21	enzyme activity	inhibitor	–	–	0.5 µM	remaining activity	94.3%

Structure (SMILES)	effect on	action	technique	cell line	tested at	measurement	value
Cc1c(C(=O)O)cc(-c2ccc(C3CCNCC3)cc2)c2ccc(-c3ccc(C(F)(F)F)cc3)cc12	binding	–	competition with immobilised ligand	–	1 µM	remaining binding	100%
Cc1ccc(NC(=O)c2ccc(C)c(C(F)(F)F)c2)cc1C#Cc1nn(C2CCC(O)CC2)c2ncnc(N)c12 (centres unmarked)	cell-free assay	–	–	–	10 µM	remaining signal	56%
O=C1NC(=O)c2cc(Nc3ccc(F)cc3)c(Nc3ccc(F)cc3)cc21	cell-free assay	–	–	–	0.5 µM	remaining signal	104%
CCCOc1ccc([C@H]2[C@H](C(=O)O)[C@@H](c3ccc4c(c3)OCO4)CN2CC(=O)Nc2c(CC)cccc2CC)cc1	cell-free assay	–	competition with immobilised ligand	–	1 µM	remaining binding	83%
CCN(CC)CCNC(=O)c1c(C)[nH]c(/C=C2\C(=O)Nc3ccc(F)cc32)c1C	enzyme activity	inhibitor	–	–	1 µM	remaining activity	7%
CCN(CC)CCNC(=O)c1c(C)[nH]c(/C=C2\C(=O)Nc3ccc(F)cc32)c1C	enzyme activity	inhibitor	–	–	10 µM	inhibition	94%
CCN1CCN(Cc2ccc(NC(=O)c3ccc(C)c(Oc4ccnc5[nH]ccc45)c3)cc2C(F)(F)F)CC1	target engagement in cells	inhibitor	chemoproteomics	A-375	5 µM	inhibition	-35.7%
CCCOc1ccc(OC)c(F)c1C(=O)c1ccc(C(=O)N[C@@H]2CNC[C@H]2NC(=O)c2ccc3[nH]ncc3c2)cc1	enzyme activity	inhibitor	–	–	10 µM	remaining activity	23%
CCC(=O)N[C@@H]1CC[C@H](C(=O)N(C)c2ccc(-c3nc4ccccc4o3)cc2)C1	cell-free assay	–	competition with immobilised ligand	–	1 µM	remaining binding	100%
COc1cc(Nc2c(C#N)cnc3cc(OCCCN4CCN(C)CC4)c(OC)cc23)c(Cl)cc1Cl	cell-free assay	–	–	–	0.5 µM	remaining signal	37.6%
Cc1[nH]c(/C=C2\C(=O)Nc3ccc(F)cc32)c(C)c1C(=O)N[C@H]1CCN(C(=O)N(C)C)C1	enzyme activity	inhibitor	–	–	1 µM	remaining activity	43%
O=c1c2ccccc2[nH]c(=S)n1CCN1CCC(=C(c2ccc(F)cc2)c2ccc(F)cc2)CC1	enzyme activity	inhibitor	–	–	0.5 µM	remaining activity	91.7%
COc1cc(Cl)c(C(=O)N[C@@H](CN[C@H]2CC[C@@H](N)CC2)Cc2ccc(C#N)cc2)cc1-c1ccc(CN[C@H](C)c2ccc(C)cc2)o1	enzyme activity	inhibitor	–	–	1 µM	remaining activity	56%
Cc1nc(Cc2cccc(C(F)(F)F)c2)sc1-c1ccc(C(N)=O)nc1	binding	–	competition with immobilised ligand	–	1 µM	remaining binding	100%
Cc1ccc(Nc2nccc(N(C)c3ccc4c(C)n(C)nc4c3)n2)cc1S(N)(=O)=O	cell-free assay	–	–	–	0.5 µM	remaining signal	78.1%
Nc1ncnc2occ(-c3ccc(NC(=O)Nc4cc(C(F)(F)F)ccc4F)cc3)c12	cell-free assay	–	–	–	20 µM	remaining signal	21%
